{"source": "ChEMBL document CHEMBL4373631", "about": "“Design, synthesis and evaluation of PD176252 analogues for ameliorating cisplatin-induced nephrotoxicity” (Medchemcomm, 2019)", "key": {"[1]": {"system": "HK-2", "assay": "Cytotoxicity against human HK2 cells assessed as reduction in cell viability after 24 hrs by MTT assay", "assay_type": "cell-based", "details": "hk-2, 24 h", "summary_of_the_method": "(§1)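 MTT cytotoxicity read-out on HK2 cells. Medium was changed, MTT in PBS added to a final 0.5 mg/mL, and plates incubated 4 h at 37°C. Medium was then removed, formazan dissolved in DMSO, and absorbance read at 492 nm.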"}, "[2]": {"system": "HK-2", "assay": "Antiinflammatory activity in human HK2 cells assessed as suppression of cisplatin-induced MCP-1 mRNA level at 4 uM by SYBR-green based RT-PCR analysis", "assay_type": "functional, cell-based", "summary_of_the_method": "(§2)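 Overnight starvation of HK2 cells in DMEM/F12 with 0.5% FBS, then 6 h compound pretreatment before cisplatin 20 μM. Cells harvested after 24 h. Total RNA extracted with an RNeasy kit, and MCP-1, TNF-α or IL-6 mRNA quantified by real-time PCR. Three to four independent experiments.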"}, "[3]": {"system": "HK-2", "assay": "Antiinflammatory activity in human HK2 cells assessed as suppression of cisplatin-induced IL-6 […] level at 4 uM by ELISA", "assay_type": "functional, cell-based", "summary_of_the_method": "(§3)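 HK2 cells starved overnight in DMEM/F12 with 0.5% FBS, pretreated with compound 6 h, then cisplatin 20 μM added. After 24 h, cytokine protein in the culture medium was measured with human TNF-α, IL-6 or MCP-1 ELISA kits per manufacturer's instructions. Three to four independent experiments.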"}, "[4]": {"system": "HK-2", "assay": "Antiinflammatory activity in human HK2 cells assessed as suppression of cisplatin-induced TNF-alpha […] level at 4 uM by ELISA", "assay_type": "functional, cell-based", "summary_of_the_method": "as §3"}, "[5]": {"molecular_target": "Transcription factor p65 (Homo sapiens) (UniProt Q04206)", "sequence (Q04206 whole entry)": "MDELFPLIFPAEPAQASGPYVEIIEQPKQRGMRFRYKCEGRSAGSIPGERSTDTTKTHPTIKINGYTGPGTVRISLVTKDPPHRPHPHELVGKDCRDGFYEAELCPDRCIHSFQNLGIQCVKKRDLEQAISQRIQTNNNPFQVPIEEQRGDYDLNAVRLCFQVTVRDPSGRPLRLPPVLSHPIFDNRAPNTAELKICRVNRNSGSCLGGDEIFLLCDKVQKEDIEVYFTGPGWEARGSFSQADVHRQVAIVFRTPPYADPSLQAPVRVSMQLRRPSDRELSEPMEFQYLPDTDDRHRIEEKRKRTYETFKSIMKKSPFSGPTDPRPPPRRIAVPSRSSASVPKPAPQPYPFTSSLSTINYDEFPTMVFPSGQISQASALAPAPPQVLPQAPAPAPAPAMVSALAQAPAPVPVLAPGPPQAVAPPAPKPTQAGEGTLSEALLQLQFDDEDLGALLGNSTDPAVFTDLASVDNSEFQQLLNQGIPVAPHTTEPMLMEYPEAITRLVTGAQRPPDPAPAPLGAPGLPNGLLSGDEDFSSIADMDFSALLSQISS", "assay": "Inhibition of cisplatin-induced NF-kappaB p65 phosphorylation in human HK2 cells at 4 uM by Western blot analysis", "assay_type": "cell-based", "summary_of_the_method": "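HK2 cells starved overnight in DMEM/F12 with 0.5% FBS, pretreated 6 h with compound, then given cisplatin 20 μM for 24 h. Lysates made in ice-cold RIPA buffer and protein measured by BCA. Run on 10% SDS-PAGE, transferred to nitrocellulose, primary antibodies 18 h at 4°C, IRDye 800 secondary 1.5 h at room temperature.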"}, "[6]": {"system": "HK-2", "assay": "Antiinflammatory activity in human HK2 cells assessed as suppression of cisplatin-induced MCP-1 […] level at 4 uM by ELISA", "assay_type": "functional, cell-based", "summary_of_the_method": "as §3"}, "[7]": {"system": "HK-2", "assay": "Antiinflammatory activity in human HK2 cells assessed as suppression of cisplatin-induced IL-6 mRNA level at 4 uM by SYBR-green based RT-PCR analysis", "assay_type": "functional, cell-based", "summary_of_the_method": "as §2"}, "[8]": {"system": "HK-2", "assay": "Antiinflammatory activity in human HK2 cells assessed as suppression of cisplatin-induced TNF-alpha mRNA level at 4 uM by SYBR-green based RT-PCR analysis", "assay_type": "functional, cell-based", "summary_of_the_method": "as §2"}, "[9]": {"system": "HK-2", "assay": "Cytotoxicity against human HK2 cells assessed as reduction in cell viability at 1 to 256 uM after 24 hrs by MTT assay", "assay_type": "cell-based", "details": "hk-2, 24 h", "summary_of_the_method": "as §1"}, "[10]": {"system": "HK-2", "assay": "Protection against cisplatin-induced cell death in human HK2 cells assessed as increase in survival rate at 4 uM preincubated for 6 hrs followed by cisplatin addition measured after 24 hrs by MTT assay relative to control", "assay_type": "functional", "details": "read-out: Survival", "summary_of_the_method": "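HK2 cells starved overnight in DMEM/F12 with 0.5% FBS, pretreated with compound for 6 h, then exposed to cisplatin (20 μM) for 24 h. Compounds from 5 mM DMSO stocks. Viability by MTT: 0.5 mg/mL final, 4 h at 37°C, formazan dissolved in DMSO, absorbance at 492 nm. Three to four independent experiments.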"}, "[11]": {"system": "HK-2", "assay": "Protection against cisplatin-induced cell death in human HK2 cells assessed as increase in survival rate preincubated for 6 hrs followed by cisplatin addition measured after 24 hrs by MTT assay", "assay_type": "functional, cell-based"}}, "note": "The source made the active and inactive calls. The rule behind the calls is not given here."}
{"smiles": "COc1ccc(C2(CNC(=O)[C@](C)(Cc3c[nH]c4ccccc34)NC(=O)Nc3ccc([N+](=O)[O-])cc3)CCCCC2)nc1", "values": [{"measurement": "Activity", "setting": "[1]", "result": "Toxic"}, {"measurement": "Activity", "setting": "[2]", "result": "Active"}, {"measurement": "Activity", "setting": "[3]", "result": "Active"}, {"measurement": "Activity", "setting": "[4]", "result": "Active"}, {"measurement": "inhibition", "setting": "[5]", "result": "Active"}, {"measurement": "Activity", "setting": "[6]", "result": "Active"}, {"measurement": "Activity", "setting": "[7]", "result": "Active"}, {"measurement": "Activity", "setting": "[8]", "result": "Active"}]}
{"smiles": "O=C(Cc1ccc(F)cc1)N[C@@H](Cc1ccc(O)cc1)C(=O)NCCN1CCOCC1", "values": [{"measurement": "Activity", "setting": "[2]", "result": "Active"}, {"measurement": "Activity", "setting": "[9]", "result": "Non-Toxic"}, {"measurement": "viability at 4 µM", "setting": "[10]", "result": "> 30", "unit": "%"}, {"measurement": "Activity", "setting": "[11]", "result": "Dose-dependent effect"}, {"measurement": "Activity", "setting": "[7]", "result": "Active"}, {"measurement": "Activity", "setting": "[8]", "result": "Active"}]}
{"smiles": "Cc1ccc(CC(=O)N[C@@H](Cc2ccccc2)C(=O)NCCn2ccnc2)cc1", "values": [{"measurement": "Activity", "setting": "[2]", "result": "Active"}, {"measurement": "Activity", "setting": "[3]", "result": "Active"}, {"measurement": "Activity", "setting": "[9]", "result": "Non-Toxic"}, {"measurement": "Activity", "setting": "[4]", "result": "Active"}, {"measurement": "inhibition", "setting": "[5]", "result": "Active"}, {"measurement": "viability at 4 µM", "setting": "[10]", "result": "> 40", "unit": "%"}, {"measurement": "Activity", "setting": "[11]", "result": "Dose-dependent effect"}, {"measurement": "Activity", "setting": "[6]", "result": "Active"}, {"measurement": "Activity", "setting": "[7]", "result": "Active"}, {"measurement": "Activity", "setting": "[8]", "result": "Active"}]}
